Legend:
Format in all cases: functional, cell-based
[1] = tested on: MCF7; experiment: Cytotoxicity against human MCF7 cells after 48 hrs by MTT assay
Outline: (§1)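 Cells grown in RPMI-1640 or DMEM with 10% FBS at 37 °C under 5% CO2. Adherent lines (A-549, MCF-7, SMMC-7721, SW480) were left to attach for 12 h before dosing; suspension HL-60 was seeded just before dosing at 1 × 10^5 cells/mL. Compounds were given in DMSO at 0.0625, 0.32, 1.6, 8 and 40 µmol, in triplicate, for 48 h. Read-out by MTT; cisplatin and vinorelbine were positive controls.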

[2] = tested on: HL-60; experiment: Cytotoxicity against human HL60 cells after 48 hrs by MTT assay; outline: as §1
[3] = tested on: SMMC-7721; experiment: Cytotoxicity against human SMMC7721 cells after 48 hrs by MTT assay; outline: as §1
[4] = tested on: SW480; experiment: Cytotoxicity against human SW480 cells after 48 hrs by MTT assay; outline: as §1
[5] = tested on: A549; experiment: Cytotoxicity against human A549 cells after 48 hrs by MTT assay; outline: as §1

| Structure (SMILES) | IC50 [1] [µmol] | IC50 [2] [µmol] | IC50 [3] [µmol] | IC50 [4] [µmol] | IC50 [5] [µmol] |
| --- | --- | --- | --- | --- | --- |
| CC[C@]12C=CCN3CC[C@]4(C(=C(C(=O)OC)C1)Nc1cc(OC)ccc14)[C@@H]32 | 2.1 | 0.2 | 13.1 | 12.7 | 12.8 |
| CCC1=C[C@@H]2CN(C1)Cc1c([nH]c3ccccc13)[C@@](C(=O)OC)(c1cc3c(cc1OC)N(C)[C@H]1[C@@](O)(C(=O)OC)[C@H](OC(C)=O)[C@]4(CC)C=CCN5CC[C@]31[C@@H]54)C2 [VINORELBINE] | 17.2 | < 0.06 | 4.7 | > 40 | 26.1 |
| CC[C@]12C=CCN3CCc4c(n(c5ccccc45)[C@@H](OC)C1)[C@@H]32 | 29.3 | 15.9 | 22.1 | 32.2 | > 40 |
| CC[C@]12C=CCN3CCc4c(n(c5ccccc45)[C@@H](c4ccc5c(c4)[C@@]46CCN7CC=C[C@@]8(C[C@@H](C(=O)OC)[C@]4(N5)[C@@H]8C)[C@H]76)C1)[C@@H]32 | 2.9 | 1.1 | 3.2 | 1.4 | 4.8 |
| CC[C@]12C=CCN3CC[C@]4(C(=C(C(=O)OC)C1)Nc1cc5c(cc14)[C@@H]1[C@H](O5)[C@@H](O)[C@@]4(CC)CC(C(=O)OC)=C5Nc6ccccc6[C@@]56CCN1[C@@H]46)[C@@H]32 [MELODININE K] | 2.7 | 0.1 | 3 | 5.7 | 5 |
| COC(=O)[C@@H]1C[C@@]23C=CCN4CC[C@@]5(c6ccccc6N[C@]15[C@@H]2C)[C@@H]43 [VINDOLININE] | 21.9 | 6.8 | 20.7 | 15.2 | 26.3 |

Source: ChEMBL document CHEMBL1165931, “Cytotoxic indole alkaloids from Melodinus tenuicaudatus” (J Nat Prod, 2010)
